# Measurements gathered from unrelated publications.
# Each line is one published result; the experiments were not run side by side.
# Target: Vascular endothelial growth factor receptor 2 (KDR, Homo sapiens, UniProt P35968)
# Read-out: enzyme activity
# Mode: inhibitor
Structure (SMILES),test,setting,remaining activity
CC(C)(O)[C@H]1CC[C@H](Nc2ccc3ncc(-c4cccc(C(F)(F)F)c4)n3n2)CC1,,1 µM,91.5%
O=C(Nc1cnn(-c2csc(C(=O)NC3COC3)c2)c1)Nc1c(F)cccc1Cl,,5 µM,88.3%
CC(C)(C)c1nc(-c2cccc(NS(=O)(=O)c3c(F)cccc3F)c2F)c(-c2ccnc(N)n2)s1,radiometric,1 µM,82%
COc1ccc(NC(=O)c2c(Nc3ccccc3)sc(C#N)c2NC(=O)CNc2ccc([N+](=O)[O-])cc2)cc1,,0.1 µM,86.1%
Cc1[nH]c(/C=C2\C(=O)Nc3ccc(F)cc32)c(C)c1C(=O)N[C@H]1CCN(C(=O)N(C)C)C1,,0.1 µM,10%
O=C(Nc1cnn(-c2csc(C(=O)NC3COC3)c2)c1)Nc1ccccc1Cl,,5 µM,95.2%
CC(C)(C)c1nc2c(s1)c1nc(N)ncc1c1ccc(NS(=O)(=O)c3c(F)cccc3F)c(F)c12,radiometric,1 µM,95%
CCN(CC)c1ccc(C2=NNC(=O)CC2C)cc1[N+](=O)[O-] (stereo not shown),,10 µM,99%
COc1ccc(NC(=O)c2c(Nc3ccccc3)sc(C#N)c2NC(=O)CNc2ccc(Cl)cc2)cc1,,100 µM,16.5%
CCCOc1ccc(OC)c(F)c1C(=O)c1ccc(C(=O)N[C@@H]2CNC[C@H]2NC(=O)c2ccc3[nH]ncc3c2)cc1,,10 µM,74%
COc1ccc(C=NNC(=O)c2sc(Nc3ccccc3)c(C(=O)Nc3ccc(OC)cc3)c2NC(C)=O)cc1,,0.1 µM,79.4%
Cc1cnc(NC2CCOCC2)nc1-n1cnc(C(=O)NC(CN)c2cc(F)cc(Cl)c2)c1 (stereo not shown),radiometric,1 µM,85%
COc1cc(Cl)c(C(=O)N[C@@H](CN[C@H]2CC[C@@H](N)CC2)Cc2ccc(C#N)cc2)cc1-c1ccc(CN[C@H](C)c2ccc(C)cc2)o1,,1 µM,82%
